This passage reports MIC and inhibition results from ChEMBL document CHEMBL1142174, “Pyrazinoic acid and its n-propyl ester inhibit fatty acid synthase type I in replicating tubercle bacilli” (2007).

Converted amounts (≈) assume the structure as drawn.

For test [1], the system named is Mycobacterium tuberculosis. The test can be described thus: Antimicrobial activity against Mycobacterium tuberculosis at pH 6 by broth microdilution test. Type of test: functional.
Test [2] has as its system Mycobacterium tuberculosis. Put plainly: Antimicrobial activity against Mycobacterium tuberculosis at pH 6.8 by broth microdilution test. Type of test: functional. In a few lines: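 Broth macrodilution MIC with an inoculum of 10^5 CFU/ml. Medium was Middlebrook 7H9 with 10% OADC, 0.2% glycerol and 0.05% Tween 80. Medium pH was set to 6 or 6.8 with 4.25% phosphoric acid or 5% dibasic potassium phosphate.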
In general terms: Broth dilution looks for growth in wells or tubes with falling amounts of substance.

Test [3] concerns Mycobacterium tuberculosis. The test can be described thus: Inhibition of fatty acid synthase 1 in Mycobacterium tuberculosis assessed as incorporation of [1-14C]acetate in C16 biosynthesis at 800 ug/ml. In a few lines:
(§1)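 M. tuberculosis was grown from frozen stock in 7H12 to OD600 0.3–0.4, diluted 10-fold and grown 48–72 h more. 10-ml aliquots (OD600 0.2–0.25) were pelleted and resuspended in fresh drug-containing medium for 12 h. Cells were labelled with [1-14C]acetate (1 μCi/ml) for 6 h. Soluble lipids were extracted and saponified, and 14C-labelled C16 was quantified.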

In test [4] the test system is Mycobacterium tuberculosis. The test can be described thus: Inhibition of fatty acid synthase 1 in Mycobacterium tuberculosis assessed as incorporation of [1-14C]acetate in C16 biosynthesis at 250 ug/ml. In a few lines: as §1
In test [5] the test system is Mycobacterium tuberculosis. Put plainly: Inhibition of fatty acid synthase 1 in Mycobacterium tuberculosis assessed as incorporation of [1-14C]acetate in C16 biosynthesis at 1200 ug/ml at pH 6.0. In a few lines: as §1
In test [6] the test system is Mycobacterium tuberculosis. Put plainly: Inhibition of fatty acid synthase 1 in Mycobacterium tuberculosis assessed as incorporation of [1-14C]acetate in C16 biosynthesis at 1250 ug/ml at pH 6.0. In a few lines:
as §1

Test [7] has as its system Mycobacterium tuberculosis. The test can be described thus: Inhibition of fatty acid synthase 1 in Mycobacterium tuberculosis assessed as incorporation of [1-14C]acetate in C16 biosynthesis at 250 ug/ml at pH 5.5. In a few lines:
as §1

For `CCCOC(=O)c1cnccn1`, the MIC (as a rule, the lowest concentration that inhibits growth of the organism) in test [1] came to 60 µg/mL (≈ 361 µM); in test [2], 80 µg/mL (≈ 481 µM). Also, the inhibition (as a rule, the relative decrease from the control value, in per cent) in test [3] was determined as 96%.

As to `NC(=O)c1cnc(Cl)cn1`, in test [4], the inhibition was 94%.

For `NC(=O)c1cnccn1`, the inhibition in test [5] worked out at 88%.

On to `O=C(O)c1cnccn1` [PYRAZINOIC ACID], for which the MIC is 100 µg/mL (≈ 806 µM) in test [1] and 300 µg/mL (≈ 2420 µM) in test [2]. The inhibition in test [6] and in test [7] was 60% throughout.
